Experimental findings from ChEMBL document CHEMBL3351625, “Ethyl 2-(benzylidene)-7-methyl-3-oxo-2,3-dihydro-5H-thiazolo[3,2-a]pyrimidine-6-carboxylate analogues as a new scaffold for protein kinase casein kinase 2 inhibitor” (Bioorg Med Chem, 2014) are described below.

Structures are written as SMILES. Activity calls are given as the source filed them. No cut-off for these calls is given here.

For assay [1], the system named is AGS. The assay is described as follows: Cytotoxicity against human AGS cells assessed as cell viability at 10 uM after 24 hrs by MTT assay. Type of assay: functional, cell-based. The essentials:
(§1)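 AGS and HepG2 kept in Modified Eagle's Medium with serum and antibiotics at 37 °C, 5% CO2. Seeded at 1 × 10⁴ cells/well and grown 24 h, then exposed for 24 h. MTT at 4 mg/mL final for 2 h, formazan dissolved in DMSO, A570. Quadruplicate.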
(Formazan colour is commonly taken as a measure of viable cells.)

The subject of assay [2] is MKN-1. Description: Cytotoxicity against human MKN1 cells assessed as cell viability at 10 uM after 24 hrs by MTT assay. The class given is functional, cell-based. The essentials: (§2)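 Lines from Korea Cell Line Bank, kept in RPMI1640 with serum and penicillin/streptomycin at 37 °C, 5% CO2. Seeded at 1 × 10⁴ cells/well and grown 24 h, then exposed to the inhibitor for 24 h. MTT added at 4 mg/mL final for 2 h, formazan taken up in DMSO, absorbance read at 570 nm. Run in quadruplicate.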

Assay [3] concerns MKN-28. The assay is described as follows: Cytotoxicity against human MKN28 cells assessed as cell viability at 10 uM after 24 hrs by MTT assay. The class given is functional, cell-based. The essentials:
as §2

Another assay relates to MKN-45. Description: Cytotoxicity against human MKN45 cells assessed as cell viability at 10 uM after 24 hrs by MTT assay. The class given is functional, cell-based. The essentials: as §2
The test system of another assay is MKN-74. The assay is described as follows: Cytotoxicity against human MKN74 cells assessed as cell viability at 10 uM after 24 hrs by MTT assay. The class given is functional, cell-based. In outline:
as §2

The next assay concerns NCI-N87. The assay is described as follows: Cytotoxicity against human NCI-N87 cells assessed as cell viability at 10 uM after 24 hrs by MTT assay. Type of assay: functional, cell-based. In outline: as §2
A further assay has as its system SNU668. Description: Cytotoxicity against human SNU668 cells assessed as cell viability at 10 uM after 24 hrs by MTT assay. The class given is functional, cell-based. The essentials: as §2
For assay [4], the system named is HepG2. Description: Cytotoxicity against human HepG2 cells assessed as cell viability at 10 uM after 24 hrs by MTT assay. Type of assay: functional, cell-based. In outline: as §1
The test system of a further assay is Hep 3B2. The assay is described as follows: Cytotoxicity against human Hep3B cells assessed as cell viability at 10 uM after 24 hrs by MTT assay. The class given is functional, cell-based. The essentials:
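Hep3B kept in Dulbecco's Modified Eagle's Medium with serum and antibiotics at 37 °C, 5% CO2. Seeded at 1 × 10⁴ cells/well and grown 24 h, then exposed for 24 h. MTT at 4 mg/mL final for 2 h, DMSO solubilisation, A570. Quadruplicate.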

For assay [5], the system named is SK-HEP1. Description: Cytotoxicity against human SKHEP1 cells assessed as cell viability at 10 uM after 24 hrs by MTT assay. The class given is functional, cell-based.
For another assay, the system named is SNU878. The assay is described as follows: Cytotoxicity against human SNU878 cells assessed as cell viability at 10 uM after 24 hrs by MTT assay. The class given is functional, cell-based. In outline: as §2
Assay [6] has as its system TE-2. The assay is described as follows: Cytotoxicity against GFP-tagged human TE2 cells assessed as cell viability at 10 uM after 24 hrs by MTT assay. Type of assay: functional, cell-based. In outline: (§3)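 Esophageal TE2 cells stably carrying GFP or CK2α were plated at 1 × 10⁴ cells/well and grown 24 h. They were then exposed for 24 h, given MTT at 4 mg/mL final for 2 h, formazan dissolved in DMSO, absorbance at 570 nm.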

The subject of assay [7] is TE-2. The assay is described as follows: Cytotoxicity against human TE2 cells expressing CK2 assessed as cell viability at 10 uM after 24 hrs by MTT assay. The class given is functional, cell-based. In outline:
as §3

In assay [8] the test system is SNU739. Description: Cytotoxicity against human SNU739 cells assessed as cell viability at 10 uM after 24 hrs by MTT assay.
For assay [9], the target named is T1, Casein kinase II (Homo sapiens, UniProt P19784+P67870+P68400). The assay is described as follows: (§4) Inhibition of human CK2 assessed as residual activity by KinaseProfiler assay. Type of assay: protein-complex assay.
Assay [10] addresses Casein kinase II subunit alpha (Homo sapiens) (UniProt P68400). Description: Inhibition of recombinant human CK2alpha assessed as inhibition of phosphorylation of GST-CS at 10 uM by Coomassie brilliant blue staining based autoradiography.
The target of assay [11] is Casein kinase II (Homo sapiens) (UniProt P67870+P68400+P19784). The assay is described as §4. The class given is protein-complex assay.
Assay [12] addresses T1, Casein kinase II. Description: Competitive inhibition of human CK2 assessed as competitive with respect to ATP. The class given is protein-complex assay.
The test system of assay [13] is AGS. The assay is described as follows: Induction of apoptosis in TRAIL-resistant human AGS cells assessed as cell death at 10 uM after 24 hrs and subsequently treated with TRAIL 200 ng/ml for 2 hr by Annexin-V-FLUOS staining. The class given is functional, cell-based. The essentials:
(§5)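 Cells were left untreated or pretreated with the inhibitor at 10 µM for 24 h, then exposed to TRAIL (200 ng/mL) for 2 h. They were then washed with PBS and stained with Annexin-V-FLUOS/propidium iodide for 15 min. Apoptotic cells were counted by fluorescence microscopy. Viability was assessed in parallel by MTT. Data are given as mean ± SD.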

In assay [14] the test system is MKN-1. The assay is described as follows: Induction of apoptosis in TRAIL-resistant human MKN1 cells assessed as cell death at 10 uM after 24 hrs and subsequently treated with TRAIL 200 ng/ml for 2 hr by Annexin-V-FLUOS staining. Type of assay: functional, cell-based. The essentials: as §5
Assay [15] has as its system MKN-28. Description: Induction of apoptosis in TRAIL-resistant human MKN28 cells assessed as cell death at 10 uM after 24 hrs and subsequently treated with TRAIL 200 ng/ml for 2 hr by Annexin-V-FLUOS staining. Type of assay: functional, cell-based. In outline:
as §5

Assay [16] deals with HepG2. The assay is described as follows: Induction of apoptosis in TRAIL-resistant human HepG2 cells assessed as cell death at 10 uM after 24 hrs and subsequently treated with TRAIL 200 ng/ml for 2 hr by Annexin-V-FLUOS staining. The class given is functional, cell-based. In outline: as §5
Assay [17] deals with SK-HEP1. Description: Induction of apoptosis in TRAIL-resistant human SKHEP1 cells assessed as cell death at 10 uM after 24 hrs and subsequently treated with TRAIL 200 ng/ml for 2 hr by Annexin-V-FLUOS staining. The class given is functional, cell-based. In outline: as §5
Assay [18] concerns SNU739. The assay is described as follows: Induction of apoptosis in TRAIL-resistant human SNU739 cells assessed as cell death at 10 uM after 24 hrs and subsequently treated with TRAIL 200 ng/ml for 2 hr by Annexin-V-FLUOS staining. The class given is functional, cell-based. In outline:
as §5

Assay [19] has as its target Casein kinase II subunit alpha (Homo sapiens) (UniProt P68400). Description: Inhibition of recombinant human CK2alpha assessed as inhibition of phosphorylation of GST-CS by Coomassie brilliant blue staining based autoradiography.

As a reminder, the IC50 is the concentration needed to halve the response being measured. In general, Ki refers to a dissociation constant, usually derived from enzyme kinetics or from competition with a known ligand.

As for `Brc1c(Br)c(Br)c2[nH]nnc2c1Br`, the result with AGS [1], in the assay on MKN-1 [2], with MKN-28 [3], in the assay on MKN-45, with MKN-74 and in the assay on NCI-N87 was Active. For the same molecule, the result with SNU668, with HepG2 [4], in the assay with Hep 3B2, in the assay on SK-HEP1 [5], in the assay with SNU878 and with TE-2 [6] was Active. In addition, the outcome in the assay with TE-2 [7] and with SNU739 [8] was Active.
For the molecule `CCOC(=O)C1=C(C)N=c2s/c(=C\c3cc(O)c(O)c(O)c3)c(=O)n2C1c1ccc(Cl)cc1` (stereo not given), the IC50 at Casein kinase II [9] amounted to 8.79 µM. For the same molecule, the inhibition entry in [10] was “Active”.
Turning to `CCOC(=O)C1=C(C)N=c2s/c(=C\c3ccc(O)c(O)c3)c(=O)n2C1c1ccc(Cl)cc1` (stereo not given), the outcome (in assay [11]; in the assay on AGS [1]; with MKN-1 [2]; with MKN-28 [3]; in the assay with MKN-45; in the assay on MKN-74) was Active. In addition, the result in the assay with NCI-N87, in the assay on SNU668, with HepG2 [4], with Hep 3B2, with SK-HEP1 [5] and in the assay on SNU878 was Active. Also, the result in the assay with TE-2 [6], with TE-2 [7], in the assay on AGS [13], in the assay with MKN-1 [14], in the assay on MKN-28 [15] and in the assay on HepG2 [16] was Active. For the same molecule, the result in the assay with SK-HEP1 [17], in the assay with SNU739 [18] and in the assay on SNU739 [8] was Active. The inhibitory constant (Ki) at Casein kinase II [12] was 0.78 µM. For the same molecule, the inhibition entry in assay [19] and in assay [10] was “Active” throughout.
